Test results taken from publication PMC5879491 (Journal of the American Chemical Society, 2018).

Legend:
H3R [1] = target: T1, H3R (Homo sapiens, UniProt Q9Y5N1); type: binding; conditions: for effect of illumination of compound solution at 360 ± 20 nm on affinity: data not shown
How it was run: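 A 1 mM stock of test compound was either illuminated at 360 ± 20 nm to PSS (checked by LC–MS) or kept dark; all later handling was in darkness. Competition ran at 10^-5 to 10^-12 M against 1.6 nM [3H]-Nα-methylhistamine. Membranes were homogenates of HEK293T cells PEI-transfected 48 h with human H3R (445 isoform). Incubation was 2 h at 25 °C in 50 mM Tris–HCl pH 7.4, followed by GF/C filtration and scintillation counting. Ki was obtained by Cheng–Prusoff; the shift was pKi cis minus pKi trans.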

H3R [2] = target: T1, H3R; test: Two-electrode voltage clamp; type: cell-based
hH2R = hH2R (Homo sapiens, UniProt P25021); test: H2R radioligand binding
Sequence of hH2R (P25021 whole entry): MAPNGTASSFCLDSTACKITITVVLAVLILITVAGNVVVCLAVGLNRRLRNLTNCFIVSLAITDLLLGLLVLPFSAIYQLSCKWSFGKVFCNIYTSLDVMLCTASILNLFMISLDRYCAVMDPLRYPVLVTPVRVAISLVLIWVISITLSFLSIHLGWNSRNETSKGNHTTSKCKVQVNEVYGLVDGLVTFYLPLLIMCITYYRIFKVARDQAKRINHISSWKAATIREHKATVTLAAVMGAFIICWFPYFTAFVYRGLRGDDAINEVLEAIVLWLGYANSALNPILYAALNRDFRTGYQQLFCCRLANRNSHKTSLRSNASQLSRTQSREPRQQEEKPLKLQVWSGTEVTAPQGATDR

hH4R = hH4R (Homo sapiens, UniProt Q9H3N8); test: H4R radioligand binding
Sequence of hH4R (Q9H3N8 whole entry): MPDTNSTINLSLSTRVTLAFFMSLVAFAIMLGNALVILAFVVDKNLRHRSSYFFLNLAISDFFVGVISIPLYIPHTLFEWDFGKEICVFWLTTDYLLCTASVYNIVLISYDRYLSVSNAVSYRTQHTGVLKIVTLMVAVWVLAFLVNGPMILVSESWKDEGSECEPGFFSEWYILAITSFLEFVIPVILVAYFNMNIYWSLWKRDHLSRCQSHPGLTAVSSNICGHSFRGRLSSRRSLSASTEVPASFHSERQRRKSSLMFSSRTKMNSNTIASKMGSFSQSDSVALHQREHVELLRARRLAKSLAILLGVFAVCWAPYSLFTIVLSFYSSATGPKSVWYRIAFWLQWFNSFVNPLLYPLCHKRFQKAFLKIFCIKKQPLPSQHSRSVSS

[3] = Real-time photoisomerization rate by UV-vis under perpendicular illumination; type: physicochemical; conditions: 25 μM in 50 mM Tris-HCl pH 7.4 + 1% DMSO-d6
How it was run: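 Real-time kinetics: test compound at 25 μM in 50 mM Tris–HCl pH 7.4 with 1% DMSO-d6. Illumination alternated between 360 ± 20 nm and 434 ± 9 nm, delivered perpendicular to the spectrometer beam. Spectra were taken at 1 s intervals, with absorbance followed at 344 or 319 nm depending on compound. Photoisomerization half-lives came from fits to the absorbance data.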

[4] = Photostability and fatigue resistance under prolonged or repeated illumination; type: physicochemical

T1 sequence (Q9Y5N1 whole entry, canonical isoform): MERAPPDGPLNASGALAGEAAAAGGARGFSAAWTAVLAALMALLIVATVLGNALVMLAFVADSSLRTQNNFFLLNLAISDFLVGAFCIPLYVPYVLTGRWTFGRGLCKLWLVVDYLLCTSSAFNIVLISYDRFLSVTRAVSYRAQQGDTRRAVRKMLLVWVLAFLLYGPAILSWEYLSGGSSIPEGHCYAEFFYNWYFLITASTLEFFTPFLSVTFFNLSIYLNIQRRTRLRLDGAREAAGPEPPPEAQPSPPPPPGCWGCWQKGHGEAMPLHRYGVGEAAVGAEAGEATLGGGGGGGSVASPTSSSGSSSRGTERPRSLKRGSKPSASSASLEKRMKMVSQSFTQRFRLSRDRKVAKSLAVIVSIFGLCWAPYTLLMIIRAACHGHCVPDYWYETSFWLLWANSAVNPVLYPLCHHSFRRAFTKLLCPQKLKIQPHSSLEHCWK

O=C(c1ccc2cc(OCCCN3CCCCC3)ccc2c1)N1CCCC1 [Compound 1]
effect of illumination of compound solution at 360 ± 20 nm on affinity (H3R [1]): not affected

pertussis toxin
inhibition of GIRK channel activation by histamine (1 μM) (H3R [2]; pretreating the oocytes, 1.37 ng/oocyte): fully inhibited

NCCc1c[nH]cn1 [Histamine]
effect of illumination of compound solution at 360 ± 20 nm on affinity (H3R [1]): not affected

O=C(c1cccc(/N=N/c2cccc(OCCCN3CCCCC3)c2)c1)N1CCCC1 [Compound 28]
increase in H3R binding affinity upon photoisomerization (H3R [1]; illumination at 360 nm, PSS cis vs trans, listed as VUF14738): over 10 fold | affinity for H2R (hH2R): no measurable affinity | affinity for H4R (hH4R): no measurable affinity | change in current upon superfusion of compound only (H3R [2]; noninjected and H3R-GIRK expressing oocytes): did not result in changes in current | photoisomerization half-life ([3]; illumination 360 ± 20 nm): 16 ± 0.9 s | photoisomerization half-life ([3]; illumination 434 ± 9 nm): 11 ± 0.3 s | photodegradation (1H NMR and LC-MS) ([4]; 48 h illumination at 360 ± 20 nm, 0.77 mW/mm^2): no apparent photodegradation | resistance to fatigue / photobleaching ([4]; over 1000 isomerization cycles, 360 ± 20 and 434 ± 9 nm, 20 s intervals): highly resistant to photobleaching

NC(=NCc1ccc(Cl)cc1)SCCCc1cnc[nH]1 [clobenpropit]
inhibition of GIRK channel activation by histamine (1 μM) (H3R [2]; simultaneous superfusion, 1 μM): fully inhibited
